Reference: ChEMBL document CHEMBL1152452, “Modifications incorporated in CpG motifs of oligodeoxynucleotides lead to antagonist activity of toll-like receptors 7 and 9” (2009)
Calls of active or inactive are those of the source. The rule behind the calls is not given here.

Columns and labels:
[1] = test system: Mus musculus; assay: Immunostimulatory activity in C57BL/6 mouse assessed as inhibition of TLR3 agonist-induced IL12 production in serum at 10 mg/kg, sc administered 24 hrs prior to TLR3 agonist challenge measured after 2 hrs by Luminex multiplex assay
[2] = test system: Mus musculus; assay: Immunostimulatory activity in C57BL/6 mouse assessed as inhibition of 5'-CTATCTGACGTTCTCTGT-3'-induced IL12 production in serum at 10 mg/kg, sc administered 24 hrs prior to 5'-CTATCTGACGTTCTCTGT-3' challenge measured after 2 hrs by sandwich ELISA; assay type: functional; settings: C57BL/6, sc, route subcutaneous
How it was run: (§1)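 C57BL/6 mice received 10 mg/kg ODN sc in the right flank. The TLR9 agonist ODN was then given at 0.5 mg/kg sc in the left flank 24, 48 or 72 h later. Serum IL-12 was measured by ELISA 2 h after challenge. Naive serum served as reference. Representative of three experiments.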

[3] = test system: Mus musculus; assay: Immunostimulatory activity in C57BL/6 mouse assessed as inhibition of 5'-CTATCTGACGTTCTCTGT-3'-induced MIP1a production in serum at 5 mg/kg, sc administered 24 hrs prior to 5'-CTATCTGACGTTCTCTGT-3' challenge measured after 2 hrs by Luminex multiplex assay; assay type: functional; settings: C57BL/6, sc, route subcutaneous
[4] = test system: Mus musculus; assay: Immunostimulatory activity in C57BL/6 mouse assessed as inhibition of TLR7 agonist-induced IL10 production in serum at 5 mg/kg, sc administered 24 hrs prior to TLR7 agonist challenge measured after 2 hrs by Luminex multiplex assay; assay type: functional; settings: C57BL/6, sc, route subcutaneous
[5] = test system: Mus musculus; assay: Immunostimulatory activity in C57BL/6 mouse assessed as inhibition of TLR3 agonist-induced MCP1 production in serum at 10 mg/kg, sc administered 24 hrs prior to TLR3 agonist challenge measured after 2 hrs by Luminex multiplex assay
[6] = test system: Mus musculus; assay: Immunostimulatory activity in C57BL/6 mouse assessed as inhibition of TLR3 agonist-induced MIP1a production in serum at 10 mg/kg, sc administered 24 hrs prior to TLR3 agonist challenge measured after 2 hrs by Luminex multiplex assay
[7] = test system: Mus musculus; assay: Immunostimulatory activity in C57BL/6 mouse assessed as inhibition of 5'-CTATCTGACGTTCTCTGT-3'-induced KC production in serum at 5 mg/kg, sc administered 24 hrs prior to 5'-CTATCTGACGTTCTCTGT-3' challenge measured after 2 hrs by Luminex multiplex assay; assay type: functional; settings: C57BL/6, sc, route subcutaneous
[8] = test system: Mus musculus; assay: Immunostimulatory activity in C57BL/6 mouse assessed as inhibition of 5'-CTATCTGACGTTCTCTGT-3'-induced IL12 production in serum at 5 mg/kg, sc administered 24 hrs prior to 5'-CTATCTGACGTTCTCTGT-3' challenge measured after 2 hrs by sandwich ELISA; assay type: functional; settings: C57BL/6, sc, route subcutaneous
How it was run: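 C57BL/6 mice were pretreated sc in the right flank with 2, 5 or 10 mg/kg ODN. After 24 h, the TLR9 agonist ODN was given at 0.5 mg/kg sc in the left flank. Serum IL-12 was measured by ELISA 2 h later. Representative of two experiments.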

[9] = test system: Mus musculus; assay: Immunostimulatory activity in C57BL/6 mouse assessed as inhibition of TLR3 agonist-induced IL10 production in serum at 10 mg/kg, sc administered 24 hrs prior to TLR3 agonist challenge measured after 2 hrs by Luminex multiplex assay
[10] = test system: Mus musculus; assay: Immunostimulatory activity in C57BL/6 mouse assessed as inhibition of LPS-induced KC production in serum at 10 mg/kg, sc administered 24 hrs prior to LPS challenge measured after 2 hrs by Luminex multiplex assay
[11] = test system: Mus musculus; assay: Immunostimulatory activity in sc dosed C57BL/6 mouse assessed as inhibition of 5'-CTATCTGACGTTCTCTGT-3'-induced IL12 production in serum administered 24 hrs prior to 5'-CTATCTGACGTTCTCTGT-3' challenge measured after 2 hrs by sandwich ELISA; assay type: functional, organism-based
How it was run: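 Test ODN was given sc in the right flank of C57BL/6 mice at 2, 5 or 10 mg/kg. After 24 h (or 24, 48 or 72 h in the duration study), the agonist ODN was given sc in the left flank at 0.25, 0.5 or 1 mg/kg (0.5 mg/kg by default). Serum was taken 2 h later by retro-orbital bleed, and IL-12 was measured by sandwich ELISA.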

[12] = test system: Mus musculus; assay: Immunostimulatory activity in C57BL/6 mouse assessed as inhibition of 5'-CTATCTGACGTTCTCTGT-3'-induced IL12 production in serum at 10 mg/kg, sc administered 48 hrs prior to 5'-CTATCTGACGTTCTCTGT-3' challenge measured after 2 hrs by sandwich ELISA; assay type: functional; settings: C57BL/6, sc, route subcutaneous
How it was run: as §1

[13] = test system: Mus musculus; assay: Immunostimulatory activity in C57BL/6 mouse assessed as inhibition of 0.5 mg/kg 5'-CTATCTGACGTTCTCTGT-3'-induced IL12 production in serum at 10 mg/kg, sc administered 24 hrs prior to 5'-CTATCTGACGTTCTCTGT-3' challenge measured after 2 hrs by sandwich ELISA; assay type: functional
How it was run: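 C57BL/6 mice received 10 mg/kg ODN sc in the right flank. After 24 h, the CpG TLR9 agonist ODN was given sc in the left flank at 0.25, 0.5 or 1 mg/kg. Serum IL-12 was measured by ELISA 2 h after challenge. Naive mice served as reference. Representative of two experiments.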

[14] = test system: Mus musculus; assay: Immunostimulatory activity in C57BL/6 mouse assessed as inhibition of 5'-CTATCTGACGTTCTCTGT-3'-induced IL10 production in serum at 5 mg/kg, sc administered 24 hrs prior to 5'-CTATCTGACGTTCTCTGT-3' challenge measured after 2 hrs by Luminex multiplex assay; assay type: functional; settings: C57BL/6, sc, route subcutaneous
[15] = test system: Mus musculus; assay: Immunostimulatory activity in C57BL/6 mouse assessed as inhibition of LPS-induced IL6 production in serum at 10 mg/kg, sc administered 24 hrs prior to LPS challenge measured after 2 hrs by Luminex multiplex assay
[16] = test system: Mus musculus; assay: Immunostimulatory activity in C57BL/6 mouse assessed as inhibition of 5'-CTATCTGACGTTCTCTGT-3'-induced IL6 production in serum at 5 mg/kg, sc administered 24 hrs prior to 5'-CTATCTGACGTTCTCTGT-3' challenge measured after 2 hrs by Luminex multiplex assay; assay type: functional; settings: C57BL/6, sc, route subcutaneous
[17] = test system: Mus musculus; assay: Immunostimulatory activity in C57BL/6 mouse assessed as inhibition of LPS-induced MIG production in serum at 10 mg/kg, sc administered 24 hrs prior to LPS challenge measured after 2 hrs by Luminex multiplex assay

## COC1[C@H](n2cnc3c(=O)[nH]c(N)nc32)O[C@H](COP(=O)(S)O[C@H]2C[C@H](n3cc(C)c(N)nc3=O)O[C@@H]2COP(=O)(S)O[C@H]2C[C@H](n3cnc4c(N)ncnc43)O[C@@H]2COP(=O)(S)O[C@H]2C[C@H](n3cnc4c(=O)[nH]c(N)nc43)O[C@@H]2COP(=O)(S)O[C@H]2C[C@H](n3cc(C)c(=O)[nH]c3=O)O[C@@H]2COP(=O)(S)O[C@H]2C[C@H](n3ccc(N)nc3=O)O[C@@H]2COP(=O)(S)O[C@H]2C[C@H](n3cc(C)c(=O)[nH]c3=O)O[C@@H]2COP(=O)(S)O[C@H]2C[C@H](n3cnc4c(N)ncnc43)O[C@@H]2COP(=O)(S)O[C@H]2C[C@H](n3cc(C)c(=O)[nH]c3=O)O[C@@H]2COP(=O)(S)O[C@H]2C[C@H](n3ccc(N)nc3=O)O[C@@H]2CO)[C@H]1OP(=O)(S)OC[C@H]1O[C@@H](n2cc(C)c(=O)[nH]c2=O)C[C@@H]1OP(=O)(S)OC[C@H]1O[C@@H](n2cc(C)c(=O)[nH]c2=O)C[C@@H]1OP(=O)(S)OC[C@H]1O[C@@H](n2ccc(N)nc2=O)C[C@@H]1OP(=O)(S)OC[C@H]1O[C@@H](n2cc(C)c(=O)[nH]c2=O)C[C@@H]1OP(=O)(S)OC[C@H]1O[C@@H](n2ccc(N)nc2=O)C[C@@H]1OP(=O)(S)OC[C@H]1O[C@@H](n2cc(C)c(=O)[nH]c2=O)C[C@@H]1OP(=O)(S)OC[C@H]1O[C@@H](n2cnc3c(=O)[nH]c(N)nc32)C[C@@H]1OP(=O)(S)OC[C@H]1O[C@@H](n2cc(C)c(=O)[nH]c2=O)C[C@@H]1O (some centres not stated)
[1]
  Activity: inactive
[2]
  inhibition in vivo at 10 mg/kg: 81%
[3]
  inhibition in vivo at 5 mg/kg: 50%
[4]
  inhibition in vivo at 5 mg/kg: 50%
[5]
  Activity: inactive
[6]
  Activity: inactive
[7]
  inhibition in vivo at 5 mg/kg: 50%
[8]
  inhibition in vivo at 5 mg/kg: 66%
[9]
  Activity: inactive
[10]
  Activity: inactive
[11]
  Activity: Dose-dependent effect
[12]
  inhibition in vivo at 10 mg/kg: 57%
[13]
  inhibition (INH): 66%
[14]
  inhibition in vivo at 5 mg/kg: 50%
[15]
  Activity: inactive
[16]
  inhibition in vivo at 5 mg/kg: 50%
[17]
  Activity: inactive
